# How the values were obtained:
# K562 = test: Antiproliferative activity against human K562 cells assessed as inhibition of cell growth incubated for 72 hrs by resazurin dye based assay; assay type: functional; conditions: K562, 72 h
# Summary of the method: (§1)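 Logarithmic-phase cells were seeded at 5000 per well and treated 24 h later, in triplicate, with various concentrations for 72 h. MOLM14 lines were grown in RPMI with 10 % FBS, and other lines per provider instructions, all at 37 °C and 5 % CO2. Resazurin was then added for 4–6 h and fluorescence read. GI50 was taken from percent growth versus DMSO control, fitted with a variable-slope normalized-response model; at least three runs.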
# MOLM-14 [1] = assay type: functional, cell-based; conditions: Homo sapiens, MOLM-14, 72 h
# MOLM-14 [2] = test: Antiproliferative activity against human MOLM-14 cells harboring FLT3-D835Y mutant assessed as inhibition of cell growth incubated for 72 hrs by resazurin dye based assay; assay type: functional; conditions: MOLM-14, 72 h; summary of the method: as §1
# MOLM-14 [3] = test: Antiproliferative activity against human MOLM-14 cells assessed as inhibition of cell growth incubated for 72 hrs by resazurin dye based assay; assay type: functional; conditions: MOLM-14, 72 h; summary of the method: as §1
# [4] = molecular target: T1, Receptor-type tyrosine-protein kinase FLT3 (Homo sapiens, UniProt P36888); test: Inhibition of FLT3 (unknown origin) by bioluminescent ADP-Glo assay
# T1 sequence (P36888 whole entry): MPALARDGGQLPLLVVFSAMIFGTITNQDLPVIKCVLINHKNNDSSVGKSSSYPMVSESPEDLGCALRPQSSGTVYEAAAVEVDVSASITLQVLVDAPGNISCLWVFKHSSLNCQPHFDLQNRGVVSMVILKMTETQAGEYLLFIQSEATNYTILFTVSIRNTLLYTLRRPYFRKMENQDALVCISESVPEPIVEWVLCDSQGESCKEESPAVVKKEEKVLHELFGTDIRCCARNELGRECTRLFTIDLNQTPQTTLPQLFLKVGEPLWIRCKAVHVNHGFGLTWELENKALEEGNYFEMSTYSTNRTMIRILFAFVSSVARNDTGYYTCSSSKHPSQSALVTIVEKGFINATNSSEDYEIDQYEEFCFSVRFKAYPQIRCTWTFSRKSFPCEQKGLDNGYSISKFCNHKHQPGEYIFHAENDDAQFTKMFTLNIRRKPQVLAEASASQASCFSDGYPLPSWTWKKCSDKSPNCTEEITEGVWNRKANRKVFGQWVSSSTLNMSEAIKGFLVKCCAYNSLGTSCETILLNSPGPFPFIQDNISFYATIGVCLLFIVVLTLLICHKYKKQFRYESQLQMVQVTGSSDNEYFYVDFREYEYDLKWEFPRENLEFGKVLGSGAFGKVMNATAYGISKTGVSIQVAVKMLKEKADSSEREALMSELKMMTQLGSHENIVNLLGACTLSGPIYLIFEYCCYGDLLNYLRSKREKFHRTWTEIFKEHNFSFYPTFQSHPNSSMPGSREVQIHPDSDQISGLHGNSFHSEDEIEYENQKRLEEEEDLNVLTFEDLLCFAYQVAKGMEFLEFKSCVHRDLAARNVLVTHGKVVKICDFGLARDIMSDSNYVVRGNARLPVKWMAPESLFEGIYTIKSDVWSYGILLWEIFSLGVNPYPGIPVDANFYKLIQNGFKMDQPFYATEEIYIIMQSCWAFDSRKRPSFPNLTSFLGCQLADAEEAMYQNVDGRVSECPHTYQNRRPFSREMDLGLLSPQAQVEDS
# [5] = Cytotoxicity against HEK293 cells lacking FLT3 activating mutations assessed as inhibition of cell growth incubated for 72 hrs by resazurin dye based assay; assay type: toxicity; conditions: human; summary of the method: as §1
# MDA-MB-231 = test: Antiproliferative activity against human MDA-MB-231 cells lacking FLT3 activating mutations assessed as inhibition of cell growth incubated for 72 hrs by resazurin dye based assay; assay type: functional; conditions: MDA-MB-231, 72 h; summary of the method: as §1
SMILES,IC50 (K562) [nM],IC50 (MOLM-14 [1]) [nM],IC50 (MOLM-14 [2]) [nM],IC50 (MOLM-14 [3]) [nM],IC50 [4] [nM],IC50 (MDA-MB-231) [nM],IC50 at 72 h [5] [nM]
Cn1cc(-c2ccn3c(-c4cccc(Nc5ccc(C(=O)OC(C)(C)C)cc5)n4)cnc3c2)cn1,> 1000,792,76.6,76.6,–,–,–
Cn1cc(-c2ccn3c(-c4cccc(Nc5ccc(C(F)(F)F)cc5)n4)cnc3c2)cn1,> 1000,160,18.9,33.3,–,–,–
Cn1cc(-c2ccn3c(-c4cccc(Nc5ccc([N+](=O)[O-])cc5)n4)cnc3c2)cn1,923,314,5.19,6.82,–,–,–
Cn1cc(-c2ccn3c(-c4cccc(Nc5ccc(C#N)cc5)n4)cnc3c2)cn1,> 1000,135,48,18.3,–,–,–
Cn1cc(-c2ccn3c(-c4cccc(Nc5ccc(Cl)cc5)n4)cnc3c2)cn1,736,337,23.1,28.8,–,–,–
Cc1ccc(-n2nc(C(C)(C)C)cc2Nc2cccc(-c3cnc4cc(-c5cnn(C)c5)ccn34)n2)cc1,> 1000,> 1000,414,162,–,–,–
CCc1nc(C(N)=O)c(Nc2ccc(N3CCC(N4CCN(C)CC4)CC3)c(OC)c2)nc1NC1CCOCC1 [GILTERITINIB],> 1000,–,–,–,–,–,–
Cn1cc(-c2ccn3c(-c4cccc(Nc5ccccc5C(F)(F)F)n4)cnc3c2)cn1,262,184,0.31,0.95,–,–,–
Cn1cc(-c2ccn3c(-c4cccc(Nc5cc(C(C)(C)C)nn5-c5ccc(F)cc5)n4)cnc3c2)cn1,> 1000,> 1000,56,18,–,–,–
CC(C)(C)c1ccc(Nc2cccc(-c3cnc4cc(-c5ccc(S(C)(=O)=O)cc5)ccn34)n2)cc1,> 1000,> 1000,203,110,–,–,–
Cn1cc(-c2ccn3c(-c4cccc(Nc5ccc(C(C)(C)C)cc5)n4)cnc3c2)cn1,> 1000,> 1000,41.9,–,–,–,–
Cn1cc(-c2ccn3c(-c4cccc(Nc5cccc(C(C)(C)C)c5)n4)cnc3c2)cn1,> 1000,412,265,154,288,> 1000,993
Cc1ccc(-n2nc(C(C)(C)C)cc2Nc2cccc(-c3cnc4cc(-c5ccc(S(C)(=O)=O)cc5)ccn34)n2)cc1,> 1000,> 1000,613,278,–,–,–
CC1CN(c2cccc(-c3cnc4cc(-c5cnn(C)c5)ccn34)n2)CCN1C(=O)OC(C)(C)C (stereo not drawn),> 1000,426,353,101,–,–,–
Cn1cc(-c2ccn3c(-c4ccc(Cl)cc4)cnc3c2)cn1,> 1000,293,166,16.9,–,–,–
Cn1cc(-c2ccn3c(-c4cccc(Nc5ccc(N6CCOCC6)cc5)n4)cnc3c2)cn1,> 1000,238,1.41,3.25,–,–,–
Cn1cc(-c2ccn3c(-c4cccc(Cl)c4)cnc3c2)cn1,> 1000,304,591,29.5,–,–,–
Cn1cc(-c2ccn3c(-c4cccc(Nc5ccc(OC(F)(F)F)cc5)n4)cnc3c2)cn1,> 1000,462,49.9,19.3,–,–,–
CCc1ccc(Nc2cccc(-c3cnc4cc(-c5cnn(C)c5)ccn34)n2)cc1,927,294,3.62,9.03,–,–,–
Cn1cc(-c2ccn3c(-c4ccccc4Cl)cnc3c2)cn1,> 1000,> 1000,> 1000,397,–,–,–
Cn1cc(-c2ccn3c(-c4cccc(Nc5ccc6c(c5)OCO6)n4)cnc3c2)cn1,–,920,4.91,6.09,–,–,–
Cn1cc(-c2ccn3c(-c4cccc(Nc5cnccn5)n4)cnc3c2)cn1,115,259,2.46,4.03,–,–,–
CCOC(=O)Cc1ccc(Nc2cccc(-c3cnc4cc(-c5cnn(C)c5)ccn34)n2)cc1,> 1000,> 1000,121,99,–,–,–
COC(=O)c1ccc(C)c(Nc2cccc(-c3cnc4cc(-c5cnn(C)c5)ccn34)n2)c1,> 1000,> 1000,177,233,–,–,–
CC(C)c1ccc(Nc2cccc(-c3cnc4cc(-c5cnn(C)c5)ccn34)n2)cc1,> 1000,142,8.91,13.5,–,–,–
COc1cc2/c(=N/c3ccc(Br)cc3F)nc[nH]c2cc1OCC1CCN(C)CC1 [VANDETANIB],–,> 20000,–,–,–,–,–
Cn1cc(-c2ccn3c(-c4cccc(NCc5c(F)cccc5F)n4)cnc3c2)cn1,119,566,5.9,1.31,–,–,–
Cn1cc(-c2ccn3c(-c4cccc(Cl)n4)cnc3c2)cn1,> 1000,458,228,28.7,–,–,–
Cn1cc(-c2ccn3c(-c4cccc(N5CCN(C(=O)OC(C)(C)C)CC5)n4)cnc3c2)cn1,> 1000,794,259,51.9,–,–,–

# Further lines, with some results ahead:
IC50 (K562) [nM],IC50 (MOLM-14 [1]) [nM],IC50 (MOLM-14 [2]) [nM],IC50 (MOLM-14 [3]) [nM],IC50 [4] [nM],IC50 (MDA-MB-231) [nM],SMILES,IC50 at 72 h [5] [nM]
> 1000,90.7,4.39,6.76,–,–,C=Cc1ccc(Nc2cccc(-c3cnc4cc(-c5cnn(C)c5)ccn34)n2)cc1,–
> 1000,9.98,0.87,1.72,–,–,Cn1cc(-c2ccn3c(-c4cccc(Nc5ccc6c(c5)OCCO6)n4)cnc3c2)cn1,–
688,54.2,5.32,4.3,–,–,Cn1nc(C(C)(C)C)cc1Nc1cccc(-c2cnc3cc(-c4ccc(S(C)(=O)=O)cc4)ccn23)n1,–
> 1000,9.8,0.77,0.19,–,–,Cn1cc(-c2ccn3c(-c4cccc(Nc5ccc(OCCN6CCCCC6)cc5)n4)cnc3c2)cn1,–
> 1000,7.1,1.83,1,–,–,Cn1cc(-c2ccn3c(-c4cccc(Nc5ccc(OCCN6CCOCC6)cc5)n4)cnc3c2)cn1,–
219,18.9,5.67,–,–,–,Cc1ccc(Nc2cccc(-c3cnc4cc(-c5cnn(C)c5)ccn34)n2)cc1,–
960,105,27.5,6.95,–,–,COc1cc(Nc2cccc(-c3cnc4cc(-c5cnn(C)c5)ccn34)n2)cc(OC)c1OC,–
274,14.4,1.65,2.38,–,–,COc1ccccc1Nc1cccc(-c2cnc3cc(-c4cnn(C)c4)ccn23)n1,–
210,32.6,2.59,3.8,–,–,Cn1cc(-c2ccn3c(-c4cccc(Nc5cc(C(C)(C)C)nn5C)n4)cnc3c2)cn1,–
> 1000,130,43.9,–,94.6,> 1000,COc1cc(Nc2cccc(-c3cnc4cc(-c5ccc(S(C)(=O)=O)cc5)ccn34)n2)cc(OC)c1OC,> 1000
924,7.42,0.87,0.51,–,–,CCN(CC)CCOc1ccc(Nc2cccc(-c3cnc4cc(-c5cnn(C)c5)ccn34)n2)cc1,–
132,28.9,3.2,2.24,–,–,Cn1cc(-c2ccn3c(-c4cccc(Nc5cccc(C(F)(F)F)c5)n4)cnc3c2)cn1,–
> 1000,12.5,2.21,0.77,–,–,Cn1cc(-c2ccn3c(-c4cccc(Nc5ccc(OCCN6CCCC6)cc5)n4)cnc3c2)cn1,–
> 1000,97.5,18.2,17.2,–,–,Cn1cc(-c2ccn3c(-c4cccc(NC5CCN(C(=O)OC(C)(C)C)CC5)n4)cnc3c2)cn1,–

# — ChEMBL document CHEMBL5528013 (Eur J Med Chem, 2024)
